Data taken from ChEMBL document CHEMBL1142438, “Pivaloyloxymethyl-modified isoprenoid bisphosphonates display enhanced inhibition of cellular geranylgeranylation” (Bioorg Med Chem, 2008).
pIC50: −log10 of the molar value. The source made the active and inactive calls. No cut-off for these calls is given here.

Key:
[1] = biological target: T1, Farnesyl pyrophosphate synthase (Homo sapiens, UniProt P14324); assay: Inhibition of human recombinant FDPS expressed in BL21 gold bacteria
T1 sequence (P14324 whole entry): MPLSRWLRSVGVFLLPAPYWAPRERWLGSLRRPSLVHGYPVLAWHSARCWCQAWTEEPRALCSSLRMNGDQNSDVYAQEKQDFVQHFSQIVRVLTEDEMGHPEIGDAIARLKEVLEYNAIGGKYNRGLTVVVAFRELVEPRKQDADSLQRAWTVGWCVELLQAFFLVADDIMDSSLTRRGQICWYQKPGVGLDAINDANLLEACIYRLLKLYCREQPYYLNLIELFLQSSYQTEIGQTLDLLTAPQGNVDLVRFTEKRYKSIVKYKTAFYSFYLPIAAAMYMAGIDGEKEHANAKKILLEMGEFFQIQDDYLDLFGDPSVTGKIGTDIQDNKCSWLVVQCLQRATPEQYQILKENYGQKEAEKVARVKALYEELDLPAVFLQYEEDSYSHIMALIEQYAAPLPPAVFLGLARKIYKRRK
Procedure, shortened: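 GST-tagged recombinant human enzyme expressed in BL21 gold bacteria (IPTG induction), purified by affinity chromatography or glutathione agarose. Reaction: 20 µM GPP, 40 µM 14C IPP in 50 mM Tris pH 7.7, 10 mM NaF, 2 mM MgCl2, 1 mg/mL BSA. 10-min preincubation with inhibitor, substrates then added; 1 h at 37 °C. Products extracted with saturated butanol; 14C incorporation by scintillation counting; n = 3.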

[2] = tested on: K562; assay: Inhibition of Rap1a protein modification in human K562 cells at 50 uM by Western blot; type: functional, cell-based
Procedure, shortened: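 K562 leukemia suspension cultures (5 × 10^6 cells/5 ml, fresh medium) incubated 24 h with compound, tested over 1, 2.5, 5, 10, 25 and 50 µM. Protein quantified by BCA; lysates run on 12% gel, transferred to PVDF, probed sequentially with primary and secondary antibodies (45 min each) for Rap1a, detected by ECL chemiluminescence.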

[3] = tested on: K562; assay: Inhibition of Rap1a protein modification in human K562 cells by Western blot relative to lovastatin; type: functional
Procedure, shortened: (§1)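 K562 cells in suspension culture (5 × 10^6 cells/5 ml, fresh medium) exposed 24 h to 1, 2.5, 5, 10, 25 or 50 µM compound. Protein quantified by BCA, resolved on 12% SDS gel, transferred to PVDF, probed for Rap1a with primary then secondary antibody (45 min each), ECL detection.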

[4] = tested on: K562; assay: Growth inhibition of human K562 cells after 24 hrs; type: functional; conditions: K562, 24 h
Procedure, shortened: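 K562 leukaemia cells (ATCC, grown per ATCC protocol), asynchronous suspension cultures at 5 × 10^6 cells/5 ml in fresh medium, exposed to compound for 24 h. Growth followed by 3H-thymidine incorporation. GI50 taken from quadruplicate dose–response curves.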

[5] = biological target: T2, Geranylgeranyl pyrophosphate synthase (Homo sapiens) (UniProt O95749); assay: Inhibition of human recombinant GGDPS expressed in BL21 gold bacteria at 10 uM relative to control; parameters: scale not given: the % may be the effect or the level left
T2 sequence (whole entry): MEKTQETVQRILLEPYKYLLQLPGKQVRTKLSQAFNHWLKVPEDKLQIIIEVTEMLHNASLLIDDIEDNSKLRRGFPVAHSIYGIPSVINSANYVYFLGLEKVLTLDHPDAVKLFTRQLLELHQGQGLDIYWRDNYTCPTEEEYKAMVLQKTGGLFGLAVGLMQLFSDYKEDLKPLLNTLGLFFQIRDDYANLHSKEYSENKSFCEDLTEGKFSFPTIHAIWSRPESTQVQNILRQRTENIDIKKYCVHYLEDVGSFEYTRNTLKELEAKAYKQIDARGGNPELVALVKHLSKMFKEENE
Procedure, shortened: (§2)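 GST-tagged recombinant human GGDPS expressed in BL21 gold E. coli (IPTG induction), glutathione-affinity purified. Reaction: 20 µM FPP, 40 µM [14C]IPP in 50 mM imidazole pH 7.5, 0.5 mM MgCl2, 0.5 mM ZnCl2. 10-min inhibitor preincubation, substrates added together, 1 h at 37 °C. [14C]GGPP extracted into butanol and counted by scintillation; activity as % of control, n = 3.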

[6] = tested on: K562; assay: Inhibition of Rap1a protein geranylgernaylation modification in human K562 cells upto 10 uM by Western blot; type: functional, cell-based; procedure, shortened: as §1
[7] = biological target: T3, Farnesyl pyrophosphate synthase (Homo sapiens) (UniProt P14324); assay: Inhibition of human recombinant FDPS expressed in BL21 gold bacteria at 100 uM relative to control; parameters: scale not given: the % may be the effect or the level left
T3 sequence (whole entry): T1 sequence (P14324 whole entry)
Procedure, shortened: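 GST-tagged recombinant human FDPS expressed in BL21 gold E. coli (IPTG induction), glutathione-affinity purified. Reaction: 20 µM GPP, 40 µM [14C]IPP in 50 mM Tris pH 7.7, 10 mM NaF, 2 mM MgCl2, 1 mg/mL BSA. 10-min enzyme–inhibitor preincubation, substrates added, 1 h at 37 °C. Butanol-extracted product counted by scintillation; n = 3.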

[8] = biological target: T2, Geranylgeranyl pyrophosphate synthase (Homo sapiens); assay: Inhibition of human recombinant GGDPS expressed in BL21 gold bacteria at 100 uM relative to control; parameters: scale not given: the % may be the effect or the level left; procedure, shortened: as §2

Structure (SMILES) | Activity [2] | Activity [3] | GI50 [4] | other results
CC(C)=CCC/C(C)=C\CC(CC=C(C)C)(P(=O)(O)O)P(=O)(O)O | inactive | 50 µM | > 100 µM | pIC50 [1]: < 4.00
CC(C)=CCC/C(C)=C\CC(C/C=C(/C)CCC=C(C)C)(P(=O)(OCOC(=O)C(C)(C)C)OCOC(=O)C(C)(C)C)P(=O)(OCOC(=O)C(C)(C)C)OCOC(=O)C(C)(C)C |  | 10 µM | > 100 µM | 
CC(C)=CCC/C(C)=C\CC(P(=O)(OCOC(=O)C(C)(C)C)OCOC(=O)C(C)(C)C)P(=O)(OCOC(=O)C(C)(C)C)OCOC(=O)C(C)(C)C | inactive | >50 µM | 7 µM | 
CC(C)=CCC/C(C)=C/CC(CC=C(C)C)(P(=O)(OCOC(=O)C(C)(C)C)OCOC(=O)C(C)(C)C)P(=O)(OCOC(=O)C(C)(C)C)OCOC(=O)C(C)(C)C | inactive | 1 µM | 5.2 µM | Activity [5]: 101%
CC(C)=CCC/C(C)=C/CC/C(C)=C/CC(P(=O)(O)O)P(=O)(O)O |  | 10 µM | 90 µM | Activity [5]: 42%
CC(C)=CCC/C(C)=C/CC/C(C)=C\CC(P(=O)(O)O)P(=O)(O)O |  | >50 µM |  | 
CC(C)=CCC/C(C)=C\CC(C/C=C(\C)CCC=C(C)C)(P(=O)(O)O)P(=O)(O)O |  | 25 µM | > 100 µM | 
CC(C)=CCC/C(C)=C\CC/C(C)=C/CC(P(=O)(OCOC(=O)C(C)(C)C)OCOC(=O)C(C)(C)C)P(=O)(OCOC(=O)C(C)(C)C)OCOC(=O)C(C)(C)C |  | 10 µM | 2.7 µM | 
CC(C)=CCC(CC=C(C)C)(P(=O)(OCOC(=O)C(C)(C)C)OCOC(=O)C(C)(C)C)P(=O)(OCOC(=O)C(C)(C)C)OCOC(=O)C(C)(C)C |  | 5 µM | 7.7 µM | Activity [6]: Active
CC(C)=CCC/C(C)=C/CC(C/C=C(\C)CCC=C(C)C)(P(=O)(OCOC(=O)C(C)(C)C)OCOC(=O)C(C)(C)C)P(=O)(OCOC(=O)C(C)(C)C)OCOC(=O)C(C)(C)C |  | 10 µM | 58 µM | Activity [5]: 96%
CC(C)=CCC/C(C)=C/CC(P(=O)(O)O)P(=O)(O)O | inactive | >50 µM | > 100 µM | Activity [7]: 11%; Activity [8]: 51%; pIC50 [1]: 4.70
CC(C)=CCC/C(C)=C/CC/C(C)=C\CC(P(=O)(OCOC(=O)C(C)(C)C)OCOC(=O)C(C)(C)C)P(=O)(OCOC(=O)C(C)(C)C)OCOC(=O)C(C)(C)C |  | >50 µM | 2 µM | 
CC(C)=CCC(CC=C(C)C)(P(=O)(O)O)P(=O)(O)O | inactive | >50 µM | > 100 µM | 
CC(C)=CCC/C(C)=C/CC(C/C=C(\C)CCC=C(C)C)(P(=O)(O)O)P(=O)(O)O [DIGERANYL BISPHOSPHONATE] |  | 25 µM | > 100 µM | 
CC(C)=CCC/C(C)=C\CC(C/C=C(/C)CCC=C(C)C)(P(=O)(O)O)P(=O)(O)O |  | 25 µM | > 100 µM | 
CC(C)=CCC/C(C)=C\CC/C(C)=C/CC(P(=O)(O)O)P(=O)(O)O |  | 50 µM |  | 
CC(C)=CCC/C(C)=C\CC(C/C=C(\C)CCC=C(C)C)(P(=O)(OCOC(=O)C(C)(C)C)OCOC(=O)C(C)(C)C)P(=O)(OCOC(=O)C(C)(C)C)OCOC(=O)C(C)(C)C |  | 25 µM | > 100 µM | 
CC(C)=CCC/C(C)=C/CC(P(=O)(OCOC(=O)C(C)(C)C)OCOC(=O)C(C)(C)C)P(=O)(OCOC(=O)C(C)(C)C)OCOC(=O)C(C)(C)C | inactive | 10 µM | 8.1 µM | Activity [7]: 99%; Activity [8]: 100%
CC(C)=CCC/C(C)=C\CC/C(C)=C\CC(P(=O)(O)O)P(=O)(O)O |  | >50 µM |  | 
CC(C)=CCC/C(C)=C\CC(P(=O)(O)O)P(=O)(O)O | inactive | >50 µM | > 100 µM | 
CC(C)=CCC/C(C)=C/CC/C(C)=C/CC(P(=O)(OCOC(=O)C(C)(C)C)OCOC(=O)C(C)(C)C)P(=O)(OCOC(=O)C(C)(C)C)OCOC(=O)C(C)(C)C |  | 10 µM | 7.9 µM | Activity [5]: 96%
CC(C)=CCC/C(C)=C\CC/C(C)=C\CC(P(=O)(OCOC(=O)C(C)(C)C)OCOC(=O)C(C)(C)C)P(=O)(OCOC(=O)C(C)(C)C)OCOC(=O)C(C)(C)C |  | >50 µM | 2.9 µM | 
CC(C)=CCC/C(C)=C/CC(CC=C(C)C)(P(=O)(O)O)P(=O)(O)O |  | 25 µM | > 100 µM | Activity [5]: 38%
CC(C)=CCC/C(C)=C\CC(CC=C(C)C)(P(=O)(OCOC(=O)C(C)(C)C)OCOC(=O)C(C)(C)C)P(=O)(OCOC(=O)C(C)(C)C)OCOC(=O)C(C)(C)C | inactive | 5 µM | 21 µM | Activity [6]: Active
